Columns and labels:
[1] = target: Neuronal acetylcholine receptor; alpha2/beta2 (Rattus norvegicus, UniProt P12389+P12390); assay: In vitro binding affinity towards rat Nicotinic acetylcholine receptor alpha2-beta2 using 0.5 nM [3H]epibatidine; format: protein-complex assay
[2] = target: Neuronal acetylcholine receptor; alpha2/beta4 (Rattus norvegicus, UniProt P12389+P12392); assay: In vitro binding affinity towards rat Nicotinic acetylcholine receptor alpha2-beta4 using 0.5 nM [3H]epibatidine; format: protein-complex assay
[3] = target: Neuronal acetylcholine receptor; alpha3/beta2 (Rattus norvegicus, UniProt P04757+P12390); assay: In vitro binding affinity towards rat Nicotinic acetylcholine receptor alpha3-beta2 using 0.5 nM [3H]epibatidine; format: protein-complex assay
[4] = target: Neuronal acetylcholine receptor; alpha3/beta4 (Rattus norvegicus, UniProt P04757+P12392); assay: In vitro binding affinity towards rat Nicotinic acetylcholine receptor alpha3-beta4 using 0.5 nM [3H]epibatidine; format: protein-complex assay
[5] = target: Neuronal acetylcholine receptor; alpha4/beta2 (Rattus norvegicus, UniProt P09483+P12390); assay: In vitro binding affinity towards rat Nicotinic acetylcholine receptor alpha4-beta2 using 0.5 nM [3H]epibatidine; format: protein-complex assay
How it was run: (§1)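 Stably transfected cell lines, each expressing one rat nAChR subtype (α4β2 or α4β4), were used. Ki was derived from the radioligand Kd for each subtype.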

[6] = target: Neuronal acetylcholine receptor; alpha4/beta4 (Rattus norvegicus, UniProt P09483+P12392); assay: In vitro binding affinity towards rat Nicotinic acetylcholine receptor alpha4-beta4 using 0.5 nM [3H]epibatidine; format: protein-complex assay; how it was run: as §1
[7] = target: Neuronal acetylcholine receptor; alpha3/beta4 (Rattus norvegicus) (UniProt P04757+P12392); assay: Agonistic activity as [86Rb+] efflux from KXalpha-3-beta-4R2 cells expressing rat Nicotinic acetylcholine receptor at 100 uM; format: functional
How it was run: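 KXα3β4R2 cells stably expressing functional rat α3β4 receptors were used. Agonism was read as stimulated 86Rb+ efflux in the presence of compound at 100 µM.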

Chain of Neuronal acetylcholine receptor; alpha3/beta4 (P04757 whole entry): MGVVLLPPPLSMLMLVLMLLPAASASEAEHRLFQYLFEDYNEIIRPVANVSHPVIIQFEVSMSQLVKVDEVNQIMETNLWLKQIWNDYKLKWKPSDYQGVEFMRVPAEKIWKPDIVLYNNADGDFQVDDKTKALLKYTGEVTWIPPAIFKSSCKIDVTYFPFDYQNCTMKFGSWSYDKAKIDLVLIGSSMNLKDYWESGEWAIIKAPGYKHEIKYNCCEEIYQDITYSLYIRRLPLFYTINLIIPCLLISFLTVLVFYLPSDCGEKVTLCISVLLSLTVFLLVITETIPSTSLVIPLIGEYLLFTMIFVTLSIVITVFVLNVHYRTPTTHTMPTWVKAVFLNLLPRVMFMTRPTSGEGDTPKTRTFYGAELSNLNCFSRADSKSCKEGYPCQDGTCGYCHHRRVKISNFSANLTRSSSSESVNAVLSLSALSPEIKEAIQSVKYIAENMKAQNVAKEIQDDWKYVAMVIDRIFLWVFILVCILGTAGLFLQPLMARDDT
Chain of Neuronal acetylcholine receptor; alpha3/beta4 (P12392 whole entry): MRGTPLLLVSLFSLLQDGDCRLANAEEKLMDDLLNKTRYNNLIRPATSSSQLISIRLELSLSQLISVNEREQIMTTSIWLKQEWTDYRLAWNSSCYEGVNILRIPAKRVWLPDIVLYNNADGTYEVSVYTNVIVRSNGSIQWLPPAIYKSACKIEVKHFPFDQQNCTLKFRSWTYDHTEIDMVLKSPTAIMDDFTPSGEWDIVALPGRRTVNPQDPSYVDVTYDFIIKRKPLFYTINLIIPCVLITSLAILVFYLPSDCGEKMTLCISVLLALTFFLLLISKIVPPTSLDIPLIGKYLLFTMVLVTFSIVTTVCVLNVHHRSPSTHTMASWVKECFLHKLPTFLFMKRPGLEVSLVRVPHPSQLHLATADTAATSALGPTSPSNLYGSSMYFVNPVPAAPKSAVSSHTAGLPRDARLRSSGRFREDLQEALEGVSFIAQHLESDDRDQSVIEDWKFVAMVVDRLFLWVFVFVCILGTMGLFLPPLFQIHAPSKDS
Chain of Neuronal acetylcholine receptor; alpha3/beta2 (P04757 whole entry): as the sequence (P04757 whole entry) above
Chain of Neuronal acetylcholine receptor; alpha3/beta2 (P12390 whole entry): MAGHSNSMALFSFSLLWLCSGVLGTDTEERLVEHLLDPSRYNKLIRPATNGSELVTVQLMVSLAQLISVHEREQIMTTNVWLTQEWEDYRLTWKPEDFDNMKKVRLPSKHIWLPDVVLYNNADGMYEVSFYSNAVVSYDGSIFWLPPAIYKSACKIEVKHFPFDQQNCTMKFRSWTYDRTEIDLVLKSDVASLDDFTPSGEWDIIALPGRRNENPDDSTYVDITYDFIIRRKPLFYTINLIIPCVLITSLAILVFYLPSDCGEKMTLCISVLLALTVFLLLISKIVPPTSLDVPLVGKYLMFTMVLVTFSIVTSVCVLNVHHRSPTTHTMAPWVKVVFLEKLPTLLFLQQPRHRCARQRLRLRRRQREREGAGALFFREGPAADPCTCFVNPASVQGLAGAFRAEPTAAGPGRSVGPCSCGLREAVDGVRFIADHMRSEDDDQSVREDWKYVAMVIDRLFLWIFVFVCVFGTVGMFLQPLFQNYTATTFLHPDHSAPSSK
Chain of Neuronal acetylcholine receptor; alpha2/beta4 (P12389 whole entry): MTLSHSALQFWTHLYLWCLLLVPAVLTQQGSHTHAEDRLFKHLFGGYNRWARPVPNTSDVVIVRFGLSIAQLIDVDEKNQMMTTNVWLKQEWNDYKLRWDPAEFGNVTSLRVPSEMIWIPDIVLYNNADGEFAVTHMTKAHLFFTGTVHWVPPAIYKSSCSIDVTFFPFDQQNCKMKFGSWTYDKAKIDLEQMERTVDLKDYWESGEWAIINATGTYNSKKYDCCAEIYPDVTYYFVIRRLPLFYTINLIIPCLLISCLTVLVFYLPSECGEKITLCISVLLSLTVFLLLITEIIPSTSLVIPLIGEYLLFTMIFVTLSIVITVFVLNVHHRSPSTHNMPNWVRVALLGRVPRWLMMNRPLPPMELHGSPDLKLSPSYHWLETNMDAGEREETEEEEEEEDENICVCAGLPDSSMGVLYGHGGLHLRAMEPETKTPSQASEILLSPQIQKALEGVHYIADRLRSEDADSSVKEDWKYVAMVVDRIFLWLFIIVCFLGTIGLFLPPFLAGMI
Chain of Neuronal acetylcholine receptor; alpha2/beta4 (P12392 whole entry): as the sequence (P12392 whole entry) above
Chain of Neuronal acetylcholine receptor; alpha2/beta2 (P12389 whole entry): as the sequence (P12389 whole entry) above
Chain of Neuronal acetylcholine receptor; alpha2/beta2 (P12390 whole entry): as the sequence (P12390 whole entry) above
Chain of Neuronal acetylcholine receptor; alpha4/beta4 (P09483 whole entry): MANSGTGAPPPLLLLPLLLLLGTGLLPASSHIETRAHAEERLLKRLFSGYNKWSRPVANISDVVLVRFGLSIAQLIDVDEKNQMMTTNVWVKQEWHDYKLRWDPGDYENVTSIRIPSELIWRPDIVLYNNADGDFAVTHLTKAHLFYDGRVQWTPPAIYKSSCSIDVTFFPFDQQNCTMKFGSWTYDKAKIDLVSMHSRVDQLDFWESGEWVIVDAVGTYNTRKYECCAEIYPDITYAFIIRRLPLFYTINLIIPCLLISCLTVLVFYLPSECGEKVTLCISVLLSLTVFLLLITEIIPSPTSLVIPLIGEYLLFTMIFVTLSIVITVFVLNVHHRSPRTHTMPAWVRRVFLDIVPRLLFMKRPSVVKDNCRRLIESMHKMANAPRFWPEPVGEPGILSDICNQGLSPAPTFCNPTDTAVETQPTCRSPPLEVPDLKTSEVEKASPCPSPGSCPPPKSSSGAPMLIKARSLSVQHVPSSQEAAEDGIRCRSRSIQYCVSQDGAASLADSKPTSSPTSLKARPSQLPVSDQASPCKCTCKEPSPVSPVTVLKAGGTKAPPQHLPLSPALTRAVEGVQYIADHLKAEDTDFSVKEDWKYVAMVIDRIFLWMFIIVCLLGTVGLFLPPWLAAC
Chain of Neuronal acetylcholine receptor; alpha4/beta4 (P12392 whole entry): as the sequence (P12392 whole entry) above
Chain of Neuronal acetylcholine receptor; alpha4/beta2 (P09483 whole entry): as the sequence (P09483 whole entry) above
Chain of Neuronal acetylcholine receptor; alpha4/beta2 (P12390 whole entry): as the sequence (P12390 whole entry) above

`Fc1ncc(C2CC3CCC2N3)cc1-c1ccccc1` (stereo unspecified) gave a Ki [1] of 0.643 nM, a Ki [2] of 16.6 nM and a Ki [3] of 3.54 nM. It also gave a Ki [4] of 947 nM, a Ki [5] of 0.733 nM and a Ki [6] of 26 nM. The Stimulation [7] was 0.4%.
Compound `Cc1cc(-c2cc(C3CC4CCC3N4)cnc2F)ccc1F` (stereo unspecified) has a Ki [1] of 1.54 nM, a Ki [2] of 60.1 nM and a Ki [3] of 8.84 nM. The Ki [4] was 2940 nM, the Ki [5] was 1.26 nM and the Ki [6] was 67.6 nM. It also gave a Stimulation [7] of 0.7%.
`CN1C2CCC1C(c1cnc(Cl)c(-c3ccccc3)c1)C2` (stereo unspecified) gave a Ki [1] of 0.053 nM, a Ki [2] of 0.24 nM and a Ki [3] of 0.158 nM. The Ki [4] was 15.4 nM, the Ki [5] was 0.032 nM and the Ki [6] was 1.57 nM. For the same compound, the Stimulation [7] was 3.9%.
Compound `Fc1ccc(-c2cc(C3CC4CCC3N4)cnc2F)cc1` (stereo unspecified) has a Ki [1] of 0.079 nM, a Ki [2] of 6.12 nM and a Ki [3] of 0.504 nM. For the same compound, the Ki [4] was 405 nM, the Ki [5] was 0.078 nM and the Ki [6] was 6.42 nM. For the same compound, the Stimulation [7] was 3.6%.
With `Cc1ccc(-c2cc(C3CC4CCC3N4)cnc2F)cc1` (stereo unspecified) the Ki [1] was 0.035 nM, the Ki [2] was 0.541 nM and the Ki [3] was 0.078 nM. The Ki [4] was 29 nM, the Ki [5] was 0.028 nM and the Ki [6] was 1.22 nM. For the same compound, the Stimulation [7] was 1%.
`COc1ccc(-c2cc(C3CC4CCC3N4)cnc2Cl)cc1` (stereo unspecified) was tested, and the Ki [1] was 0.04 nM, the Ki [2] was 0.862 nM and the Ki [3] was 0.1 nM. For the same compound, the Ki [4] was 54.5 nM, the Ki [5] was 0.034 nM and the Ki [6] was 1.57 nM. The Stimulation [7] was 3.1%.
For `CN1CCC[C@H]1c1cccnc1`, the Stimulation [7] was 100%.
In the case of `Cc1cccc(-c2cc(C3CC4CCC3N4)cnc2F)c1` (stereo unspecified), the Ki [1] is reported as 1.11 nM, the Ki [2] is reported as 31.3 nM and the Ki [3] is reported as 9.27 nM. The Ki [4] was 2400 nM, the Ki [5] was 0.898 nM and the Ki [6] was 36.7 nM. It also gave a Stimulation [7] of 0.1%.
In the case of `Fc1ncc(C2CC3CCC2N3)cc1-c1ccc(Cl)cc1` (stereo unspecified), the Ki [1] is reported as 0.064 nM, the Ki [2] is reported as 4.12 nM and the Ki [3] is reported as 0.339 nM. It also gave a Ki [4] of 256 nM, a Ki [5] of 0.062 nM and a Ki [6] of 3.99 nM. The Stimulation [7] was 3.2%.
In the case of `Cc1ccc(-c2cc(C3CC4CCC3N4)cnc2Cl)cc1` (stereo unspecified), the Ki [1] is reported as 0.044 nM, the Ki [2] is reported as 5.26 nM and the Ki [3] is reported as 0.171 nM. The Ki [4] was 429 nM, the Ki [5] was 0.058 nM and the Ki [6] was 4.75 nM. It also gave a Stimulation [7] of 3.8%.
With `Clc1ccc(C2CC3CCC2N3)cn1` (racemic) the Stimulation [7] was 112%.
For `Clc1ncc(C2CC3CCC2N3)cc1-c1ccccc1` (stereo unspecified), the Ki [1] was 0.037 nM, the Ki [2] was 0.47 nM and the Ki [3] was 0.122 nM. For the same compound, the Ki [4] was 24 nM, the Ki [5] was 0.039 nM and the Ki [6] was 1.15 nM. For the same compound, the Stimulation [7] was 6.1%.
Work on `N#Cc1ccc(-c2cc(C3CC4CCC3N4)cnc2F)cc1` (stereo unspecified) yielded a Ki [1] of 0.066 nM, a Ki [2] of 3.67 nM and a Ki [3] of 0.351 nM. For the same compound, the Ki [4] was 289 nM, the Ki [5] was 0.039 nM and the Ki [6] was 3.6 nM. For the same compound, the Stimulation [7] was 36.8%.
With `Fc1ncc(C2CC3CCC2N3)cc1-c1ccc(Cl)c(Cl)c1` (stereo unspecified) the Ki [1] was 0.245 nM, the Ki [2] was 6.99 nM and the Ki [3] was 2.31 nM. For the same compound, the Ki [4] was 334 nM, the Ki [5] was 0.28 nM and the Ki [6] was 7.36 nM. The Stimulation [7] was 2.7%.

From ChEMBL document CHEMBL1142744 (Bioorg Med Chem Lett, 2005)
